In ChEMBL document CHEMBL4138221, “Discovery, optimization and biological evaluation for novel c-Met kinase inhibitors” (Eur J Med Chem, 2018) one finds IC50, inhibition of growth and inhibition data, which are given here for six compounds.

The subject of test [1] is EBC-1. Description: Antiproliferative activity against human EBC1 cells after 72 hrs by Alamarblue assay. Particulars: EBC-1, 72 h. For orientation: The colour change of resazurin is a common sign of viable cells or microbes.
Test [2] concerns COLO 205. Description: Antiproliferative activity against human COLO205 cells after 72 hrs by Alamarblue assay. It is filed as functional, cell-based. Particulars: COLO 205, 72 h. Put shortly:
(§1)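 Cells were seeded in medium with 10% FBS at 37 °C and 5% CO2. After 24 h the medium was switched to serum-free medium containing 0.04% BSA, and cells were exposed to compound for 72 h. AlamarBlue was then added for 1–4 h at 37 °C in the dark, and fluorescence was read at ex 570 / em 585 nm. IC50 was obtained by nonlinear regression fitting.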

Test [3] concerns PC-3. Put plainly: Antiproliferative activity against human PC3 cells after 72 hrs by Alamarblue assay. The note with it: PC-3, 72 h. The test is classed as functional, cell-based. Put shortly:
as §1

Test [4] deals with MKN-45. Description: Antiproliferative activity against human MKN45 cells after 72 hrs by Alamarblue assay. Particulars: MKN-45, 72 h.
Test [5] has as its system NCI-H460. Put plainly: Antiproliferative activity against human NCI-H460 cells after 72 hrs by Alamarblue assay. The test is classed as functional, cell-based. The note with it: NCI-H460, 72 h. Put shortly:
as §1

The subject of test [6] is PC-3. Put plainly: Antiproliferative activity against human PC3 cells at 10 uM after 72 hrs by Alamarblue assay relative to control. It is filed as functional. The note with it: PC-3, 72 h, read-out: GI. Put shortly: (§2)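 Single-concentration screen in cells kept at 37 °C and 5% CO2. Cells were plated in 10% FBS medium, then moved after 24 h to serum-free medium with 0.04% BSA. Compound exposure lasted 72 h. AlamarBlue was added for 1–4 h at 37 °C protected from light, and fluorescence was measured at ex 570 / em 585 nm.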

In test [7] the target is Hepatocyte growth factor receptor (Homo sapiens, UniProt P08581). Put plainly: Inhibition of human GST-tagged c-MET using KKKSPGEYVNIEFG as substrate preincubated for 20 mins followed by [gamma-33P]ATP addition and measured after 2 hrs by filter-binding assay.
Sequence of Hepatocyte growth factor receptor (P08581 whole entry): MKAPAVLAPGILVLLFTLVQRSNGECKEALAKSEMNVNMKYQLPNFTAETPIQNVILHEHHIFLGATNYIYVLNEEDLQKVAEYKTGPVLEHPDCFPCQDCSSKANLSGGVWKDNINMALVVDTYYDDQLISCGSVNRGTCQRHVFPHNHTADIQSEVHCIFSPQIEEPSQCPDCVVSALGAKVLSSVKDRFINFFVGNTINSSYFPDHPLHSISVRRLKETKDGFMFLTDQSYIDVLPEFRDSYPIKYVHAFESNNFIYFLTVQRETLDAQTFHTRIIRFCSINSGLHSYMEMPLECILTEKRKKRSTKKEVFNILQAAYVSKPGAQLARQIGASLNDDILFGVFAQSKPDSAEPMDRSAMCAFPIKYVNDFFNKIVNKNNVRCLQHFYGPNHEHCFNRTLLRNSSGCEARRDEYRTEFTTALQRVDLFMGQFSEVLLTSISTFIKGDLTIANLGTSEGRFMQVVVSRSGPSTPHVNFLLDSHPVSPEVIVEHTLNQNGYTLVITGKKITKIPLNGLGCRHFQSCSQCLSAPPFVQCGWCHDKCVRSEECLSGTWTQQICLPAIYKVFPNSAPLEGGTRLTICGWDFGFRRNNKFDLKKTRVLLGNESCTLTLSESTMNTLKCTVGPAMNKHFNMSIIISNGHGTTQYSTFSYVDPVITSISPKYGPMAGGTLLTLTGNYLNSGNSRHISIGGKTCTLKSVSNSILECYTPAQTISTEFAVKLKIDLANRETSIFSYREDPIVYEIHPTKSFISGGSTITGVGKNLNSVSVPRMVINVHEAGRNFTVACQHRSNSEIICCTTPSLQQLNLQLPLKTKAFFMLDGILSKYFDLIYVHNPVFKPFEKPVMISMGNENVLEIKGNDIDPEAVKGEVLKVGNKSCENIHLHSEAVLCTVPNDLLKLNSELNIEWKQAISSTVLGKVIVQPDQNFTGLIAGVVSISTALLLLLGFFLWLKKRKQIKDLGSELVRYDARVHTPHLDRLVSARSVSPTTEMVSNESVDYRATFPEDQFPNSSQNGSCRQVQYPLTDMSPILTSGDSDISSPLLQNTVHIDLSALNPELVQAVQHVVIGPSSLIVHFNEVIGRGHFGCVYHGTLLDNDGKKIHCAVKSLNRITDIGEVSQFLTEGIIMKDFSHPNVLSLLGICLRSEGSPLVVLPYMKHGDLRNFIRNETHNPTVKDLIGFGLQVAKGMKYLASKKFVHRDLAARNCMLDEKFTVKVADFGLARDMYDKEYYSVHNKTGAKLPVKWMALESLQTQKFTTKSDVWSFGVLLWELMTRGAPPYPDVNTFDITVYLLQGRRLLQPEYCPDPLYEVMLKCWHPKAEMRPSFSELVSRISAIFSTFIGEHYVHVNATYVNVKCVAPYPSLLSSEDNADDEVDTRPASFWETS
Test [8] has as its system HCT-116. Put plainly: Antiproliferative activity against human HCT116 cells at 10 uM after 72 hrs by Alamarblue assay relative to control. The test is classed as functional. Particulars: HCT-116, 72 h, read-out: GI. The method in brief: as §2
Test [9] concerns the target Vascular endothelial growth factor receptor 2 (Homo sapiens, UniProt P35968). Description: Inhibition of KDR (unknown origin).
For test [10], the system named is SGC-7901. Put plainly: Antiproliferative activity against human SGC7901 cells at 10 uM after 72 hrs by Alamarblue assay relative to control. It is filed as functional. The note with it: SGC-7901, 72 h, read-out: GI. Put shortly: as §2
Test [11] deals with Serine/threonine-protein kinase B-raf (Homo sapiens) (UniProt P15056). Description: Inhibition of B-raf (unknown origin) at 50 uM.
Sequence of Serine/threonine-protein kinase B-raf (Homo sapiens) (P15056 whole entry): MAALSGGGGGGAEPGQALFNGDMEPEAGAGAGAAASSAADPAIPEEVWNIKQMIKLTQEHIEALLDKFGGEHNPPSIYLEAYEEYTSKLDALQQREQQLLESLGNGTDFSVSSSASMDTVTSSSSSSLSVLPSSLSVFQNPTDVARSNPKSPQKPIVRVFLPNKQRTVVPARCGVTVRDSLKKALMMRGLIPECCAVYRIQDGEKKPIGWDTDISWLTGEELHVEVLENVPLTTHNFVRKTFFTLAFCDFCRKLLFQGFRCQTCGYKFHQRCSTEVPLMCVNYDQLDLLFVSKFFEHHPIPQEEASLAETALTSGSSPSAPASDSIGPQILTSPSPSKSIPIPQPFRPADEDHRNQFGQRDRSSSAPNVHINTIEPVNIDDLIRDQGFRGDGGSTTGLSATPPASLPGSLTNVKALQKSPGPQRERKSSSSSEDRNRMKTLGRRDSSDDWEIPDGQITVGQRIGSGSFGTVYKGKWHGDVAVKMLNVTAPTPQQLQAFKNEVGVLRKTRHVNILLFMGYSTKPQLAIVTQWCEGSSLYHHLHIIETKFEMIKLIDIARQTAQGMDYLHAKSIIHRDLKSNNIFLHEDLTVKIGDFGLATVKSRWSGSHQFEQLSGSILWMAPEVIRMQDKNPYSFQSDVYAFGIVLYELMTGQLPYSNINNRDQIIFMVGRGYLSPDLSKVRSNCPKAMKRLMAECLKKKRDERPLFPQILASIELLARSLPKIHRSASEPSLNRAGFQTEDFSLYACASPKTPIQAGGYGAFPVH
In test [12] the test system is MCF7. Put plainly: Antiproliferative activity against human MCF7 cells at 10 uM after 72 hrs by Alamarblue assay relative to control. The test is classed as functional. The note with it: MCF7, 72 h, read-out: GI. Put shortly:
as §2

The subject of test [13] is A549. Put plainly: Antiproliferative activity against human A549 cells at 10 uM after 72 hrs by Alamarblue assay relative to control. The test is classed as functional. Particulars: A549, 72 h, read-out: GI. Put shortly: as §2
Test [14] deals with MCF7. Description: Antiproliferative activity against human MCF7 cells after 72 hrs by Alamarblue assay relative to control. The note with it: MCF7, 72 h.
The subject of test [15] is SGC-7901. Description: Antiproliferative activity against human SGC7901 cells after 72 hrs by Alamarblue assay relative to control. Particulars: SGC-7901, 72 h.
Test [16] has as its system A549. Description: Antiproliferative activity against human A549 cells after 72 hrs by Alamarblue assay relative to control. The note with it: A549, 72 h.
Test [17] deals with HCT-116. Description: Antiproliferative activity against human HCT116 cells after 72 hrs by Alamarblue assay relative to control. The note with it: HCT-116, 72 h.

The term IC50 denotes the point on the concentration scale where inhibition reaches its midpoint. Broadly, the inhibition is how much of the control response was suppressed. The low end stands for a weak effect, the high end for a strong effect.

Sequence of Vascular endothelial growth factor receptor 2 (P35968 whole entry): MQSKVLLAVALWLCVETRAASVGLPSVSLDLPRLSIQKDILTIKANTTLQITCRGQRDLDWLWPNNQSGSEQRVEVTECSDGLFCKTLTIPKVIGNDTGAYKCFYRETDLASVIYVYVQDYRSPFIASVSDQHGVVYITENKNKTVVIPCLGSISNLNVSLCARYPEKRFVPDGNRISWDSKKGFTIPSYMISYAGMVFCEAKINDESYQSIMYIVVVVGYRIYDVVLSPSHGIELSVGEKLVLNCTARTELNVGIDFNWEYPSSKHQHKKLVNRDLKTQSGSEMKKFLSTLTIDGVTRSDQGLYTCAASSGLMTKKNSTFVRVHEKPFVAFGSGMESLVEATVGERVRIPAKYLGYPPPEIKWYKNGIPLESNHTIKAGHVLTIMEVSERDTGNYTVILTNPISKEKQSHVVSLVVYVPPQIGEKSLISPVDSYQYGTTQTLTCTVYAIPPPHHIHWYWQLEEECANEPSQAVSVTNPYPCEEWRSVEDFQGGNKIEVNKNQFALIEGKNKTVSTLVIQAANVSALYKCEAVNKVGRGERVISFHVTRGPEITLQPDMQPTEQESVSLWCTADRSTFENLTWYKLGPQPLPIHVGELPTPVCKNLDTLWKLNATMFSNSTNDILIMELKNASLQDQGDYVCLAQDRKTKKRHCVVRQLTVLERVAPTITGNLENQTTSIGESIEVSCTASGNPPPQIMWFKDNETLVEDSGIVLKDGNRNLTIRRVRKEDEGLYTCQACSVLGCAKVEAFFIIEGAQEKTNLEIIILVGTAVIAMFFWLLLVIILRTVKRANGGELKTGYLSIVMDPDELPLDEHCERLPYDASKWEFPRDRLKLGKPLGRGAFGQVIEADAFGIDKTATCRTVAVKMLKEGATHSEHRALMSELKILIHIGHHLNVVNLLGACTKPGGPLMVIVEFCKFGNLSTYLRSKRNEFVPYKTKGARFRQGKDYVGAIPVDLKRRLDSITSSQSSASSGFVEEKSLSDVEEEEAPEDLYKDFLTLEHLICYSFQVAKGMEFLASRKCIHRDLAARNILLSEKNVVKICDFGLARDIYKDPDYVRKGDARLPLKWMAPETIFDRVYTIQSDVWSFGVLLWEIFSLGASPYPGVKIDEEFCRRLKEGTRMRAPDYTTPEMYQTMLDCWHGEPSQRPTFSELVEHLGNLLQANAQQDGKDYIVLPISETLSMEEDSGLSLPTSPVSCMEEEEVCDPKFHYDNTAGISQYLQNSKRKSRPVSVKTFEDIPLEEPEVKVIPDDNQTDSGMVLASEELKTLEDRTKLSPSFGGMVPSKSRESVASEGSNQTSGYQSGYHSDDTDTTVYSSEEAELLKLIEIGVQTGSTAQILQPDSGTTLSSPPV

For `COc1ccc2c(OCc3nnc4sc(-c5cc6ccccc6[nH]5)nn34)ccnc2c1`, the IC50 in test [1] came to 506 nM; in test [2], 2240 nM; in [3] it was 2.97 µM; in test [4], 1170 nM; in test [5], 2060 nM.
In the case of `COc1ccc(Cc2nnc3sc(-c4cc5ccccc5[nH]4)nn23)cc1`, the inhibition of growth at 10 µM was 55.1% in test [6]; 0.64% in test [8]; 12.3% in test [10]; 14.9% in [12]; 6.08% in test [13]. Further, the 50% inhibitory concentration (IC50) in [7] worked out at 190 nM; in test [9], 3.33 µM. In [11], this compound came in with an inhibition of 17.8%.
Consider `COc1ccc(Cc2nnc3sc(-c4ccccc4OC)nn23)cc1`, for which the inhibition of growth at 10 µM was 57.7% in [6]; 8.2% in test [8]; 15.5% in test [10]; 35.7% in test [12]; 10.4% in test [13].
In the same order, the values of `Fc1ccccc1-c1cn2c(COc3ccc4c(c3)OCO4)nnc2s1` are 19.4%, 4.73%, 12.4%, 45.4% and 20.1%.
For `COc1ccc2c(OCc3nnc4sc(-c5ccc6[nH]cnc6c5)nn34)ccnc2c1`, the IC50 was found to be 3170 nM in test [1] and 1020 nM in [4].
Regarding `C[C@@H](Oc1cc(-c2cnn(C3CCNCC3)c2)cnc1N)c1c(Cl)ccc(F)c1Cl` [CRIZOTINIB], the IC50 came out at 13 nM in [1]; 2450 nM in [2]; 9.79 µM in [3]; 45 nM in test [14]; 321 nM in test [15]; 22 nM in test [4]. For the same compound, the results for the half-inhibitory concentration (IC50) in test [16], in test [17] and in [5] were 134 nM, 254 nM and 2240 nM, respectively.
